From PubChem
Shown are actives, neighbours in structure and some others; about 3.1% of the full set was active somewhere.
PHOSPHO1 block = PHOSPHO1 (human) inhibition. inhibition, % at 13.3 µM. Q8TCT1. AID 1565. hit rate 1.1% among 290,000. recombinant PHOSPHO1, absorbance phosphatase assay; in the data active = inhibition above about 60%
Target sequence (Q8TCT1 whole entry, looked up): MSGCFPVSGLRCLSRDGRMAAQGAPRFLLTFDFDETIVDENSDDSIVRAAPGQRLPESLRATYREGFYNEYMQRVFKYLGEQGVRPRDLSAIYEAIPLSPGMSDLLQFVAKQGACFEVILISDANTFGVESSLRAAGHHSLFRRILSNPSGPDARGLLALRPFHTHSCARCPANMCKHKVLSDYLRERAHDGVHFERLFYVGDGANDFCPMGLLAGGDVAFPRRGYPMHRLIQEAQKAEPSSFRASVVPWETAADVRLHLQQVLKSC
UBC9 SUMO inh = inhibitors of human SUMOylation (UBC9). P63279. HTRF SUMOylation assay, SAE1/SAE2 + UBC9, in vitro. inhibition, % at 35 µM. hit rate 0.36% among 290,000. AID 2006; in the data active = inhibition above about 50%, passing the limit was not always enough
Target sequence (P63279 whole entry, looked up): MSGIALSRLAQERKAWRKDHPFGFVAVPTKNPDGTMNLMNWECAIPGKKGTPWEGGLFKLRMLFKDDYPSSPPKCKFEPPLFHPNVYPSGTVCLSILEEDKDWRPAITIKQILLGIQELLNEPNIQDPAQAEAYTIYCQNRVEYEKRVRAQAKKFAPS
NS3 helicase inh = inhibitors of Hepatitis C virus NS3 helicase; NS3 helicase DNA unwinding, Cy5 molecular beacon fluorescence; inhibition, % at 10.9 µM; hit rate 0.56% among 290,000; AID 1800;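 active = inhibition above the mean of all tested compounds plus 3 SD, set per campaign, cut at about 35% in these data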
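test system = hepatitis C virus NS3 helicase domain fragment enzyme | reagent = annealed dual-labelled DNA beacon duplex, ATP-started | times = 1 h at 25 °C | detection = Cy5 fluorescence, 0 and 60 min reads | read-out basis = percent inhibition from t60/t0 fluorescence ratio | control set = DMSO and thioflavine S | replication = one well per compound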
VIM-2 inhibitor = inhibitors of Pseudomonas aeruginosa VIM-2 metallo-beta-lactamase; purified VIM-2, nitrocefin hydrolysis, epi-absorbance fluorescence; inhibition, % at 5.6 µM; hit rate 0.89% among 290,000; AID 1527;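 active = inhibition above the mean of all tested compounds plus 3 SD, cutoff set per screening run, cut at about 7.5% in these data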;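 also: red hydrolysis product quenches plate fluorescence so inhibitors raise well fluorescence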
IMP-1 inh = inhibitors of Pseudomonas aeruginosa IMP-1 metallo-beta-lactamase; inhibition, % at 5.6 µM; purified IMP-1, nitrocefin hydrolysis, epi-absorbance fluorescence; AID 1556; hit rate 0.45% among 290,000;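 active = inhibition above the mean plus 3 SD of all compounds in the same screening run, cut at about 4.5% in these data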
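System – purified recombinant IMP-1 beta-lactamase · Input – IMP-1 dispensed at 0.2 nM · Timing – 15 min preincubation plus 25 min reaction at 25 °C · Signal – Epi-absorbance fluorescence, 480 nm excitation, 530 nm emission · Measure – percent IMP-1 inhibition derived from blank-referenced optical density · Controls – Enzyme-plus-DMSO low control, enzyme-free DMSO high control · Replication – singlicate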
core dimer inh = blocks dimerization of HCV core protein; TR-FRET GST/Flag-core106 dimerization, 1536-well; inhibition, % at 5 µM; hit rate 0.33% among 300,000; AID 1899;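 active = inhibition above the mean of all tested compounds plus 3 SD, set per screening campaign, cut at about 45% in these data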
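Test system: GST/Flag-tagged HCV core106 proteins; Medium: KF-containing HEPES buffer, pH 7.45, DTT, CHAPS, BSA; Times: compound-protein-antibody incubation 4 h at 22.5 °C; Detection: TR-FRET 671 and 617 nm emission; Benchmarks: wells lacking GST-core106 and wells with excess unlabelled core106.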
Each line names hits and unclear results; the compound was inactive in the other large screens.

CC(C)S(=O)(=O)C/C(N)=N/OC(=O)c1cc(Cl)cc(Cl)c1	none
CCOc1ccc(CN(C(=O)c2cc(=O)c3cc(C)cc(C)c3o2)C2CCS(=O)(=O)C2)cc1 (stereo unspecified)	none (no result: UBC9 SUMO inh)
CN1C(=O)C(C)(C)c2cc(S(=O)(=O)N(C)Cc3ccccc3)ccc21	none
CCOC(=O)CCCCCN1C(=O)c2cccc3cccc(c23)C1=O	none (no result: PHOSPHO1 block)
Cc1cc(Nc2ccc3c(c2)OCCO3)n2nc(C)nc2n1	VIM-2 inhibitor 14.1
NC(=S)NNC(=O)COc1ccccc1O	none
O=c1c2ccccc2c(C=Nc2ccc(S(=O)(=O)N3CCCCC3)cc2)c(O)n1-c1ccc(Cl)cn1	core dimer inh 60.1
CN(Cc1c(O)ccc2c1oc(=O)c1ccccc12)C1CCCCC1	VIM-2 inhibitor 8.7
Nc1nc(-c2ccc(-n3nncc3-c3ccco3)cc2)cs1	none
CN(C(=O)CC(NC(=O)c1ccccc1Cl)c1ccccc1)c1ccccc1 (stereo unspecified)	none
c1ccc(Cc2nn3c(C4COc5ccccc5O4)nnc3s2)cc1 (stereo unspecified)	PHOSPHO1 block 62.4
Cc1ccc(CSc2sc(C(=O)c3ccccc3)c(N)c2C#N)cc1	PHOSPHO1 block 97
COc1cc(NCc2ccccc2O)c2ncccc2c1	none (no result: core dimer inh)
Cc1sc2ncnc(NCC3CCCO3)c2c1C (stereo unspecified)	PHOSPHO1 block 60
COc1ccc(NC(=O)OCCn2c([N+](=O)[O-])cnc2C)cc1	none
COC(=O)CCC(=O)OC1(C)C(=O)C=C2C=C(C3CC3)N(c3ccc(CO)cc3)C=C2C1=O (stereo unspecified)	core dimer inh 69 (no result: PHOSPHO1 block, UBC9 SUMO inh, NS3 helicase inh, VIM-2 inhibitor, IMP-1 inh)
O=C(CCCCn1c(=O)[nH]c2ccccc2c1=O)NC1CCN(Cc2ccccc2)CC1	PHOSPHO1 block 63
Cc1ccc(C(=O)N2CCCC2)cc1S(=O)(=O)N1CCCCC1	none
CC(Oc1ccc2c3c(c(=O)oc2c1)CCCC3)C(=O)NCc1ccccn1 (stereo unspecified)	VIM-2 inhibitor 8.5
COc1ccc(C(=O)CC2OC(=O)c3ccccc32)cc1OC (stereo unspecified)	IMP-1 inh 4.9
Cc1ccc2nc(N=C(N)N)nc(C)c2c1	VIM-2 inhibitor 11
CC(C)N(c1ccccc1)c1ccc(NC(=O)COC(=O)CCN2C(=O)c3cccc([N+](=O)[O-])c3C2=O)cc1	none
C/C(=N/NC(=O)c1cc(C)[nH]n1)c1ccncc1	none
CN(c1ccccc1)S(=O)(=O)c1ccc(C(=O)NCc2ccccn2)cc1	none
CCSc1nnc2c3cc(CC)ccc3n(C)c2n1	VIM-2 inhibitor 8.2 (no result: core dimer inh)
Cc1cccn2c(=O)c3cc(C(=O)NCCN4CCOCC4)c(=N)n(CCc4ccccc4)c3nc12	none
COc1ccccc1-c1nn2c(C3COc4ccccc4O3)nnc2s1 (stereo unspecified)	PHOSPHO1 block 92.1
Cc1ccc(Nc2nc3ccccc3s2)c(C)c1	none
COc1ccc(CC(=O)OCN2C(=O)c3ccccc3C2=O)cc1OC	none
CCc1ccc(OCC(=O)NNC(=O)c2ccc(NC(=O)C3CC3)cc2)cc1	none
CCOc1ccc(CCNC(=O)C2CSC3(C)CCC(=O)N23)cc1OCC (stereo unspecified)	none
COc1ccc(NC(=O)CN(C)C(C)C(=O)NC(=O)NC2CCCCC2)cc1 (stereo unspecified)	none
CCN(CC(=O)NCc1ccc(Cl)cc1)C(=O)CSCC(=O)Nc1cccc(C)c1	none
O=c1nc2ccc(Cl)cn2c2ccc(S(=O)(=O)N3CCOCC3)cc12	VIM-2 inhibitor 11
CCc1csc(CCNC(=O)C2CCC(=O)N(CCc3cccc(F)c3)C2)n1 (stereo unspecified)	none (no result: core dimer inh)
CSc1nnc(C)c(/C=C/Nc2ccc(F)cc2)n1	none
Cc1ccc(C)[n+](CC(=O)c2ccc(-c3ccccc3)cc2)c1	none
Cc1cccc(CC2CC(=O)N(c3nc4ccccc4s3)C2=O)c1 (stereo unspecified)	IMP-1 inh 8.6
Cc1ccc(N=c2c([N+](=O)[O-])nn(-c3ccc(Cl)cc3)n2O)cc1C	IMP-1 inh 12
O=C1CSC(=S)N1/N=C/c1ccc(O)c(O)c1O	PHOSPHO1 block 74, UBC9 SUMO inh inconclusive
Cc1ccc(CC2CC(=O)N(c3nc4ccccc4n3C)C2=O)cc1 (stereo unspecified)	IMP-1 inh 13.5
S=C(NCc1ccccc1)Nc1cccc(Cl)c1	none
Cc1cccc(OCC(=O)NCC(=O)N/N=C/c2c(C)[nH]c3ccccc23)c1	none
Cc1ccc(NC(=O)c2cc(C(=O)c3cc(Cl)ccc3O)cn(-c3ccc(C)cc3)c2=O)cc1	none
CCc1nnc(N2CCN(c3ncnc4c3oc3ccccc34)CC2)s1	VIM-2 inhibitor 12 (no result: core dimer inh)
CCc1nc(SCC(=O)N2CCN(C(=O)c3ccco3)CC2)c2c3c(sc2n1)CCCC3	VIM-2 inhibitor 9.7
CCc1cc(CNC(=O)c2ccc(OC3CCN(C(C)=O)CC3)c(OC)c2)on1	PHOSPHO1 block 67
COC(=O)c1ccc(NC(=O)Cn2nc(C(=O)Nc3ccc(C)cc3)ccc2=O)cc1	IMP-1 inh 11.3
COc1ccc(/C=N/NC(=O)c2nc(-c3ccccc3)cc(-c3ccccc3)n2)cc1OC	none
O=C1c2ccccc2S(=O)(=O)N1CCS(=O)(=O)c1ccc(F)cc1	none
CC(C)OC(=O)CC(=O)c1sc2nc3c(cc2c1N)CN(C)CC3	PHOSPHO1 block 82
COc1ccc(-n2c(SCC(=O)NCC3CCCO3)nc3ccccc32)cc1 (stereo unspecified)	PHOSPHO1 block 78
CN(C)CCNC(=O)COc1ccc(C23CC4CC(CC(C4)C2)C3)cc1	PHOSPHO1 block 66.2
COc1ccccc1/C=C/CN1CCSCC1	none
Cc1ccc(-c2n[nH]c(=S)n2C)cc1	PHOSPHO1 block 94 (no result: core dimer inh)
CCOC(=O)NC(Nc1sc2c(c1C(N)=O)CCCC2)(C(=O)OCC)C(F)(F)F (stereo unspecified)	PHOSPHO1 block 72.9
COC(=O)c1cccc(C(=O)N2CCCC(Nc3ccc(C)c(C)c3)C2)c1 (stereo unspecified)	none (no result: UBC9 SUMO inh)
N#C/C(=N\Nc1ccc(S(=O)(=O)N2CCOCC2)cc1)C(N)=S	none
O=C(CNc1ccccc1)N/N=C/c1cc([N+](=O)[O-])ccc1N1CCCC1	none
CC1=NN(c2cccc(F)c2)C(=O)/C1=C/c1ccc(N(C)C)cc1	none
Cc1ccc2ncccc2c1NS(=O)(=O)c1ccccc1	PHOSPHO1 block 98
CCOC(=O)c1c(S(=O)(=O)NCC(=O)Nc2cc(C)ccc2OC)c(C)n(C)c1C	none (no result: UBC9 SUMO inh)
O=C(CSc1nc2ccccc2s1)CSc1nc2ccccc2s1	PHOSPHO1 block 60
